From ChEMBL document CHEMBL4706601, “The endocannabinoid system dual-target ligand N-cycloheptyl-1,2-dihydro-5-bromo-1-(4-fluorobenzyl)-6-methyl-2-oxo-pyridine-3-carboxamide improves disease severity in a mouse model of multiple sclerosis” (Eur J Med Chem, 2020)

Experiments:
Cannabinoid receptor 1 [1] = biological target: T1, Cannabinoid receptor 1 (Homo sapiens, UniProt P21554); experiment: Partial agonist activity at human CB1R expressed in CHO cell membranes after 90 mins by [35S]GTPgammaS assay; assay type: functional, Membrane
T1 sequence (P21554 whole entry): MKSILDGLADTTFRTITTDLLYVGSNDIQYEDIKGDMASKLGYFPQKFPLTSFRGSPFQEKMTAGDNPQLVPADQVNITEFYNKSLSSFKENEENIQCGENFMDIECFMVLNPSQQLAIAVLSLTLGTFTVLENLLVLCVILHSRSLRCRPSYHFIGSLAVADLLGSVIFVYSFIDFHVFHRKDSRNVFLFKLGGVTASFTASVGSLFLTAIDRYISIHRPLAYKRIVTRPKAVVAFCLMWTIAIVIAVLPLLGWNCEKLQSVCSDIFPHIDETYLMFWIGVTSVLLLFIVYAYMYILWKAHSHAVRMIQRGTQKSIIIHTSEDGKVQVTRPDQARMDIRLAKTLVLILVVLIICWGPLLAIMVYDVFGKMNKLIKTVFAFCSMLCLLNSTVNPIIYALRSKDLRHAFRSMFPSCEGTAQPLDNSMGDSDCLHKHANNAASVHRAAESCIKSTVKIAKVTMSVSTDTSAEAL
Procedure, shortened: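 Membranes from CHO cells stably expressing hCB1 (10 µg), in 50 mM Tris-HCl, 3 mM MgCl2, 0.2 mM EDTA, 100 mM NaCl, 0.5% fatty-acid-free BSA, pH 7.4, with 10 µM GDP and 0.1 nM [35S]GTPγS. Compounds added at several concentrations. Incubated 90 min at 30 °C, then rapid filtration and radioactivity counting. Non-specific binding measured with 10 µM GTPγS.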

[2] = biological target: T2, Fatty-acid amide hydrolase 1 (Homo sapiens, UniProt O00519); experiment: Inhibition of FAAH in human U937 cells using [ethanolamine-1-3H]AEA as substrate preincubated for 15 mins followed by substrate addition and measured after 15 mins by liquid scintillation spectroscopy; assay type: cell-based, U-937
T2 sequence (O00519 whole entry): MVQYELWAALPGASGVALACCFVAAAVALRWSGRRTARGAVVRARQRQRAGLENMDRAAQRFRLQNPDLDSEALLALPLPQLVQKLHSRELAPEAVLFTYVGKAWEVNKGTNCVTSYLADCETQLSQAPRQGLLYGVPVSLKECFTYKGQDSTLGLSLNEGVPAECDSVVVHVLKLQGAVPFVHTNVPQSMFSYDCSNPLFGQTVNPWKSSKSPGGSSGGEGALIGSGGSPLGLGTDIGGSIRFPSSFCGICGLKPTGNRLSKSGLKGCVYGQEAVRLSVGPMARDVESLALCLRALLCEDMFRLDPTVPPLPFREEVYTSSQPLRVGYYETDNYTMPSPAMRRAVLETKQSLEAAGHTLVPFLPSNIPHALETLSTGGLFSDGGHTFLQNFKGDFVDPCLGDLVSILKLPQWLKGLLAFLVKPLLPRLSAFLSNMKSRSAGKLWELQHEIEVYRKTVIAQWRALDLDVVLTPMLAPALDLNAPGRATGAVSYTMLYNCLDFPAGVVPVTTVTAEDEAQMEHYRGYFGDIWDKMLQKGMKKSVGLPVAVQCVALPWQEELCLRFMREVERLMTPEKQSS
Procedure, shortened: (§1)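 Intact U937 cells, 10^6 per condition, pre-incubated with compound 15 min at 37 °C with shaking (screen at 10 μM; full curves for hits). Substrate: 1 μM AEA with 1 nM [3H]AEA (FAAH) or 10 μM 2-OG with 5 nM [3H]2-OG (MAGL), 15 min at 37 °C. Stopped with CHCl3:MeOH 1:1, aqueous tritium counted; mean ± SD, ≥3 experiments in triplicate.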

Cannabinoid receptor 1 [3] = biological target: T1, Cannabinoid receptor 1; experiment: Displacement of [3H]CP55940 from recombinant human CB1R expressed in CHO cell membranes incubated for 90 mins; design: species or system Membrane
[4] = biological target: T3, Monoacylglycerol lipase ABHD6 (Homo sapiens, UniProt Q9BV23); experiment: Inhibition of human ABHD6 expressed in HEK293 cells using 2-OG as substrate preincubated for 30 mins followed by substrate addition and measured after 5 mins by liquid scintillation spectroscopy; assay type: cell-based
T3 sequence (Q9BV23 whole entry): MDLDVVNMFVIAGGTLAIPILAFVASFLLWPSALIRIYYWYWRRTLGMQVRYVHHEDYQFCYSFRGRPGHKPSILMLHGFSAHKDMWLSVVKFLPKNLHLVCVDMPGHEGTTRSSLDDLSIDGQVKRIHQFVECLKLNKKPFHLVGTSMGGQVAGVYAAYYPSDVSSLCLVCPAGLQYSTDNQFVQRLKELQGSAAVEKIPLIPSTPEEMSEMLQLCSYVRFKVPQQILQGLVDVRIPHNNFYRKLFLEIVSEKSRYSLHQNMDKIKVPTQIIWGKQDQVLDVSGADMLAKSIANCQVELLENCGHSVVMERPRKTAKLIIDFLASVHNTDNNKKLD
Procedure, shortened: (§2)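 Homogenates (40 µg) from HEK293 stably expressing hABHD6 or hABHD12 pre-incubated with compound 30 min at 37 °C in […], 0.1% BSA, pH 7.6; then 10 μM 2-OG for 5 min at 37 °C. Aqueous phase tritium counted after CHCl3:MeOH stop; no-enzyme blanks and non-transfected HEK293 hydrolysis subtracted. Controls WWL70 10 μM, THL 20 μM.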

Cannabinoid receptor 2 [5] = biological target: T4, Cannabinoid receptor 2 (Homo sapiens, UniProt P34972); experiment: Displacement of [3H]CP55940 from recombinant human CB2R expressed in CHO cell membranes incubated for 90 mins; design: species or system Membrane
T4 sequence (P34972 whole entry): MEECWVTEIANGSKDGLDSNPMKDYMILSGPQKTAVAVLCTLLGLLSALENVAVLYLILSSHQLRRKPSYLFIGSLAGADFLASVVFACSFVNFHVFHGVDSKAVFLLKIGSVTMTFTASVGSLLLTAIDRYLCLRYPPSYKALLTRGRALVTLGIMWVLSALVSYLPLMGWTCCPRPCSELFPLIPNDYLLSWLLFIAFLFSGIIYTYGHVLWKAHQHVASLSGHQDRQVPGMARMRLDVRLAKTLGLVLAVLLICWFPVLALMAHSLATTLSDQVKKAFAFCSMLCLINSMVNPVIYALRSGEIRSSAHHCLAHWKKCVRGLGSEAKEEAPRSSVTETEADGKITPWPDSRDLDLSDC

Monoglyceride lipase = biological target: T5, Monoglyceride lipase (Homo sapiens, UniProt Q99685); experiment: Inhibition of MAGL in human U937 cells using [glycerol-1,2,3-3H]2-OG as substrate preincubated for 15 mins followed by substrate addition and measured after 15 mins by liquid scintillation spectroscopy; assay type: cell-based, U-937; procedure, shortened: as §1
T5 sequence (Q99685 whole entry): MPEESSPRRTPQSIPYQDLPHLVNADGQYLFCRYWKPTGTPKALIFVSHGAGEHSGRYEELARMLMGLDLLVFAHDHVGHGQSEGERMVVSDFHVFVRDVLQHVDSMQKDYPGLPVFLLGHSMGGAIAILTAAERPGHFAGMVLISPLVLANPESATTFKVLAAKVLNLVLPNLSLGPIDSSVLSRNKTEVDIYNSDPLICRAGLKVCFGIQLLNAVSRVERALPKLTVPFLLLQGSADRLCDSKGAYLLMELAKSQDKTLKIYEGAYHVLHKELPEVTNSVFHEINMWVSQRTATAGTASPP

Cannabinoid receptor 2 [6] = biological target: T4, Cannabinoid receptor 2; experiment: Inverse agonist activity at human CB2R expressed in CHO cell membranes after 90 mins by [35S]GTPgammaS assay; assay type: functional, Membrane
Procedure, shortened: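 In-house CHO membranes expressing hCB1 or hCB2 (10 µg) in 50 mM Tris-HCl, 3 mM MgCl2, 0.2 mM EDTA, 100 mM NaCl, 0.5% fatty-acid-free BSA, pH 7.4, with 10 μM GDP and 0.1 nM [35S]GTPγS. Incubated 90 min at 30 °C; antagonist pre-incubated 30 min. Nonspecific binding with 10 μM GTPγS; bound label by filtration and counting; ≥3 experiments in triplicate.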

[7] = biological target: T6, Lysophosphatidylserine lipase ABHD12 (Homo sapiens, UniProt Q8N2K0); experiment: Inhibition of human ABHD12 expressed in HEK293 cells using 2-OG as substrate preincubated for 30 mins followed by substrate addition and measured after 5 mins by liquid scintillation spectroscopy; assay type: cell-based; procedure, shortened: as §2
T6 sequence (Q8N2K0 whole entry): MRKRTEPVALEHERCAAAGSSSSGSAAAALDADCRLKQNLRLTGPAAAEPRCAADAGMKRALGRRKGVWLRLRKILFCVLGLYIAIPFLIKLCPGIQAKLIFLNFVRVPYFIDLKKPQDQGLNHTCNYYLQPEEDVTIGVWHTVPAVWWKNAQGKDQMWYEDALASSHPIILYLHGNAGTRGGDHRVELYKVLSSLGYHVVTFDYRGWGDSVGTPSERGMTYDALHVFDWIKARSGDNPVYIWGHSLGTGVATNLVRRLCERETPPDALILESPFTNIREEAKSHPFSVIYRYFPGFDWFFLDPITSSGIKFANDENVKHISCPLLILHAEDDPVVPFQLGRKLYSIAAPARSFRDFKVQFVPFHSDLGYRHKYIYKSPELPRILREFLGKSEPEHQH

Structure (SMILES): Cc1c(-c2ccc(F)cc2)cc(C(=O)NC2CCCCCC2)c(=O)n1Cc1ccc(F)cc1
- EC50 (Cannabinoid receptor 1 [1]): 120 nM
- IC50 [2]: 530 nM
- Ki (Cannabinoid receptor 1 [3]): 49.3 nM
- IC50 [4]: > 10000 nM
- Ki (Cannabinoid receptor 2 [5]): 28.9 nM
- IC50 (Monoglyceride lipase): > 10000 nM
- EC50 (Cannabinoid receptor 2 [6]): 6.45 nM
- IC50 [7]: 600 nM
